Our source for the Ki and inhibition values is ChEMBL document CHEMBL2029293, “Fluorophosphonylated nucleoside derivatives as new series of thymidine phosphorylase multisubstrate inhibitors” (J Med Chem, 2012).

Chain of Thymidine phosphorylase (P07650 whole entry): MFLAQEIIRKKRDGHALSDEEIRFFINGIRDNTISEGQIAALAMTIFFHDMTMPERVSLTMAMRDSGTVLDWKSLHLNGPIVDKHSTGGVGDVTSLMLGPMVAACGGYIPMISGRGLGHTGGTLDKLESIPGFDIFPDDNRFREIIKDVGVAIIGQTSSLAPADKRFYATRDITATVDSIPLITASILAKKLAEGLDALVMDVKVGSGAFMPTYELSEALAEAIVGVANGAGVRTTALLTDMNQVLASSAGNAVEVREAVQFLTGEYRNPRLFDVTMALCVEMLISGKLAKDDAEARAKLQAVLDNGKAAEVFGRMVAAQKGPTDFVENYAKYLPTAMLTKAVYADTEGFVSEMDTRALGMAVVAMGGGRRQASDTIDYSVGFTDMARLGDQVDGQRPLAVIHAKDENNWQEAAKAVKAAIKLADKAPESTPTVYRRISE
Chain of Thymidine phosphorylase (Escherichia coli K-12) (P07650 whole entry, looked up): as the sequence (P07650 whole entry) above

One assay concerns the target Thymidine phosphorylase (Escherichia coli K-12, UniProt P07650). Briefly: Competitive inhibition of Escherichia coli thymidine phosphorylase incubated for 20 mins at room temperature followed by 5 mins incubation at 90 degC by Lineweaver-Burk plot analysis.
The compound `Cc1cn(Cc2cn(CCCCC(F)(F)P(=O)(O)O)nn2)c(=O)[nH]c1=O` yielded a Ki of 58 µM.
On the same count and under the same terms, under `Nc1c(Br)c(=O)[nH]c(=O)n1CCCCCCCCP(=O)(O)O` stands 142 µM; under `O=P(O)(O)CCCCCCCCn1ccc2c(O)nc(O)nc21`, 54 µM.

The next assay has as its target Thymidine phosphorylase (Escherichia coli K-12) (UniProt P07650). Briefly: Inhibition of Escherichia coli thymidine phosphorylase at 100 uM incubated for 20 mins at room temperature followed by 5 mins incubation at 90 degC by HPLC analysis. In outline:
(§1)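 Enzyme from E. coli, combined with thymidine and orthophosphate in Tris buffer. Phosphonic acid added at 1 mM or 100 μM. Incubated 20 min at room temperature, then 5 min at 90 °C. Thymidine separated from thymine by HPLC and percent inhibition calculated.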
Consider `Cc1cn(Cc2cn(CCCC(F)(F)P(=O)(O)O)nn2)c(=O)[nH]c1=O`, for which the inhibition came out at 36%.
`Cc1cn(CCCCCCCCCCCC(F)(F)P(=O)(O)O)c(=O)[nH]c1=O` showed an inhibition of 56%.
Take `Cc1cn(CCCCCCSCCCCC(F)(F)P(=O)(O)O)c(=O)[nH]c1=O`: the inhibition worked out at 38%.
`Nc1nc(O)c2ncn(CCCCC(F)(F)P(=O)(O)O)c2n1` gave an inhibition of 34%.
On the same count and under the same terms, under `Cc1cn(CCCCSCCCCC(F)(F)P(=O)(O)O)c(=O)[nH]c1=O` stands 40%.
Regarding `Cc1cn(Cc2cn(CCCCC(F)(F)P(=O)(O)O)nn2)c(=O)[nH]c1=O`, the inhibition came to 68%.
Take `Cc1cn(CCCCC(F)(F)P(=O)(O)O)c(=O)[nH]c1=O`: the inhibition is 15%.
Take `Nc1c(Br)c(=O)[nH]c(=O)n1CCCCCCCCP(=O)(O)O`: the inhibition stood at 64%.
In turn, `O=c1ccn(Cc2cn(CCCCC(F)(F)P(=O)(O)O)nn2)c(=O)[nH]1` came in with an inhibition of 22%.
`Cc1cn(CCCCCCCCCC(F)(F)P(=O)(O)O)c(=O)[nH]c1=O` came in with an inhibition of 55%.
On to `O=c1[nH]c(=O)n(CCCCC(F)(F)P(=O)(O)O)cc1Br`, for which the inhibition turned out to be 20%.
The same measure, in the same setting: under `Cc1cn(CCCCP(=O)(O)O)c(=O)[nH]c1=O` stands 0%; under `Cc1cn(CCCCCCCCC(F)(F)P(=O)(O)O)c(=O)[nH]c1=O`, 55%.
The compound `Cc1cn(CCCC(F)(F)P(=O)(O)O)c(=O)[nH]c1=O` displayed an inhibition of 4%.
Regarding `Nc1nc(O)c2ncn(Cc3cn(CCCCC(F)(F)P(=O)(O)O)nn3)c2n1`, the inhibition stood at 35%.
The same measure, in the same setting: under `Nc1[nH]c(=O)[nH]c(=O)c1Br` stands 71%.
`O=c1ccn(CCCCC(F)(F)P(=O)(O)O)c(=O)[nH]1` registered an inhibition of 15%.
`O=P(O)(O)C(F)(F)CCCCn1cc(Cn2cnc3c(O)ncnc32)nn1`: the inhibition came to 35%.
The same measure, in the same setting: under `Cc1cn(CCCCCCCCP(=O)(O)O)c(=O)[nH]c1=O` stands 15%; under `Cc1cn(CCSCCCCC(F)(F)P(=O)(O)O)c(=O)[nH]c1=O`, 0%; under `Cc1cn(CCCSCCCCC(F)(F)P(=O)(O)O)c(=O)[nH]c1=O`, 43%.
In turn, `Cc1cn(Cc2cn(CC(F)(F)P(=O)(O)O)nn2)c(=O)[nH]c1=O` yielded an inhibition of 9%.
`Cc1cn(CC(I)CC(F)(F)P(=O)(O)O)c(=O)[nH]c1=O` (centres undefined): the inhibition turned out to be 52%.
`O=P(O)(O)C(F)(F)CCCCn1cnc2c(O)ncnc21` showed an inhibition of 9%.
Same read-out and setting: with `O=P(O)(O)C(F)(F)CCCn1cc(Cn2cnc3c(O)ncnc32)nn1` the figure was 29%.
With `Nc1nc(O)c2ncn(CCCC(F)(F)P(=O)(O)O)c2n1`, the inhibition was found to be 4%.

For a further assay the target is unchanged. Nature of the assay: Inhibition of Escherichia coli thymidine phosphorylase at 1 mM incubated for 20 mins at room temperature followed by 5 mins incubation at 90 degC by HPLC analysis. An outline of the steps:
as §1
`Cc1cn(Cc2cn(CCCC(F)(F)P(=O)(O)O)nn2)c(=O)[nH]c1=O` displayed an inhibition of 79%.
For `Cc1cn(CCCCCCCCCCCC(F)(F)P(=O)(O)O)c(=O)[nH]c1=O`, the inhibition turned out to be 88%.
On the same count and under the same terms, with `Cc1cn(CCCCCCSCCCCC(F)(F)P(=O)(O)O)c(=O)[nH]c1=O` the figure was 86%.
The same measure, in the same setting: under `Nc1nc(O)c2ncn(CCCCC(F)(F)P(=O)(O)O)c2n1` stands 74%; under `Cc1cn(CCCCSCCCCC(F)(F)P(=O)(O)O)c(=O)[nH]c1=O`, 78%.
Regarding `Cc1cn(Cc2cn(CCCCC(F)(F)P(=O)(O)O)nn2)c(=O)[nH]c1=O`, the inhibition came to 90%.
For `Cc1cn(CCCCC(F)(F)P(=O)(O)O)c(=O)[nH]c1=O`, the inhibition stood at 68%.
In turn, `O=c1ccn(Cc2cn(CCCCC(F)(F)P(=O)(O)O)nn2)c(=O)[nH]1` registered an inhibition of 79%.
Regarding `Cc1cn(CCCCCCCCCC(F)(F)P(=O)(O)O)c(=O)[nH]c1=O`, the inhibition was found to be 86%.
The same measure, in the same setting: with `O=c1[nH]c(=O)n(CCCCC(F)(F)P(=O)(O)O)cc1Br` the figure was 61%.
`Cc1cn(CCCCP(=O)(O)O)c(=O)[nH]c1=O` had an inhibition of 23%.
As to `Cc1cn(CCCCCCCCC(F)(F)P(=O)(O)O)c(=O)[nH]c1=O`, the inhibition came to 85%.
The compound `Cc1cn(CCCC(F)(F)P(=O)(O)O)c(=O)[nH]c1=O` showed an inhibition of 51%.
For `Nc1nc(O)c2ncn(Cc3cn(CCCCC(F)(F)P(=O)(O)O)nn3)c2n1`, the inhibition came out at 76%.
Turning to `Nc1[nH]c(=O)[nH]c(=O)c1Br`, the inhibition is 100%.
The compound `O=c1ccn(CCCCC(F)(F)P(=O)(O)O)c(=O)[nH]1` displayed an inhibition of 44%.
Regarding `O=P(O)(O)C(F)(F)CCCCn1cc(Cn2cnc3c(O)ncnc32)nn1`, the inhibition amounted to 76%.
In turn, `Cc1cn(CCSCCCCC(F)(F)P(=O)(O)O)c(=O)[nH]c1=O` came in with an inhibition of 36%.
`Cc1cn(CCCSCCCCC(F)(F)P(=O)(O)O)c(=O)[nH]c1=O` registered an inhibition of 90%.
In turn, `Cc1cn(Cc2cn(CC(F)(F)P(=O)(O)O)nn2)c(=O)[nH]c1=O` displayed an inhibition of 29%.
As for `Cc1cn(CC(I)CC(F)(F)P(=O)(O)O)c(=O)[nH]c1=O` (centres undefined), the inhibition was 95%.
`O=P(O)(O)C(F)(F)CCCCn1cnc2c(O)ncnc21` returned an inhibition of 25%.
In turn, `O=P(O)(O)C(F)(F)CCCn1cc(Cn2cnc3c(O)ncnc32)nn1` came in with an inhibition of 69%.
The same measure, in the same setting: under `Nc1nc(O)c2ncn(CCCC(F)(F)P(=O)(O)O)c2n1` stands 25%.

Target in a further assay: not listed separately
Nature of the assay: Inhibition of thymidine phosphorylase.
Compound `N=C1CCCN1Cc1[nH]c(=O)[nH]c(=O)c1Cl` [TIPIRACIL] showed a Ki of 0.035 µM.
With `Cc1cn(C[C@@H](CF)OCP(=O)(O)O)c(=O)[nH]c1=O`, the Ki was 2 µM.
In the case of `Nc1c(Br)c(=O)[nH]c(=O)n1CCCCCCCCP(=O)(O)O`, the inhibitory constant (Ki) turned out to be 142 µM.
`O=P(O)(O)CCCCCCCCn1ccc2c(O)nc(O)nc21` gave a Ki of 54 µM.
In the case of `Cc1cn(C[C@@H](C)OCP(=O)(O)O)c(=O)[nH]c1=O`, the inhibition constant (Ki) came to 2 µM.
`Cc1cn(C[C@@H](CO)OCP(=O)(O)O)c(=O)[nH]c1=O` returned an inhibition constant Ki of 2 µM.
